Assay results from ChEMBL document CHEMBL4422612, “Small Molecule Inhibitor that Stabilizes the Autoinhibited Conformation of the Oncogenic Tyrosine Phosphatase SHP2” (J Med Chem, 2019).
The source made the active and inactive calls. The calls are words filed in the database; no cut-off is given here.

Each molecule was assayed against T1, Tyrosine-protein phosphatase non-receptor type 11 (Homo sapiens) (UniProt Q06124) (assay: Inhibition of wild type recombinant human SHP2 at 50 uM using H-Glu-Phe-pTyr-Ala-Glu-Val-Gly-Arg-Ser-Pro-Pro-Asp-Pro-Ala-Lys as substrate preincubated for 30 mins followed by substrate addition and measured after 30 mins by Malachite Green-reagent based assay).
T1 sequence (whole entry): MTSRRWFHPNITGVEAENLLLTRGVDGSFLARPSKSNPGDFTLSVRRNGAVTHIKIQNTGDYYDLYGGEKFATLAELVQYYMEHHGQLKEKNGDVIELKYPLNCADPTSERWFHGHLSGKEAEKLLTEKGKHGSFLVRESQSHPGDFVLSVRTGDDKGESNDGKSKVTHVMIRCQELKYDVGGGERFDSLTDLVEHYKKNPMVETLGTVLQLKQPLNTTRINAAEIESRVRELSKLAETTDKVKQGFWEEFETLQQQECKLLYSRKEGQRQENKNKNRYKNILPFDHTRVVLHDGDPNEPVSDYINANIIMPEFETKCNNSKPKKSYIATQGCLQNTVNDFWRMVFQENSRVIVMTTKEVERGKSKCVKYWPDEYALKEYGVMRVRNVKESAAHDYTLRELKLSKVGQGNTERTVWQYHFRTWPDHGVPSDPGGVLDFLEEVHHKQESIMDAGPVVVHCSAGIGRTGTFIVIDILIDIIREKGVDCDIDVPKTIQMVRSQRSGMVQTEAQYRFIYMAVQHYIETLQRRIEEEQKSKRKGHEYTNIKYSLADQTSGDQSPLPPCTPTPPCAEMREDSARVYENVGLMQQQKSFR
In short: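 Full-length SHP2 or SHP1 (0.1 µg) preincubated with compound 30 min at room temperature in 25 mM Tris-HCl pH 7.4, 50 mM NaCl, 5 mM DTT, 2.5 mM EDTA. Phospho-peptide substrate added to 50 µM final; 30 min at 30 °C. Released phosphate read by Malachite Green at OD620. IC50 from six concentrations; three experiments.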

inhibition, active:
CCOc1cc(O)c(C(=O)/C=C/c2ccc(Cl)cc2Cl)cc1CN1C[C@@H](O)C[C@@H]1C(C)=O
CCOc1cc(O)c(C(=O)/C=C/c2ccc(Cl)cc2Cl)cc1CN1CCNCC1C (centres undefined)
C=CCOc1cc(O)c(C(=O)/C=C/c2ccc(Cl)cc2Cl)cc1CN1CCCCC1
CCOc1cc(O)c(C(=O)/C=C/c2ccc(Cl)cc2)cc1CN1CCCC1
C=CCOc1cc(O)c(C(=O)/C=C/c2ccc(Cl)cc2Cl)cc1CN1CCC(O)CC1
CCOc1cc(O)c(C(=O)/C=C/c2ccc(Cl)cc2Cl)cc1CN(CC)CC
CCOc1cc(O)c(C(=O)/C=C/c2ccc(OC)cc2)cc1CN1CCCCC1
CCOc1cc(O)c(C(=O)/C=C/c2ccc(Cl)cc2Cl)cc1CN1CCCCC1
CCOc1cc(O)c(C(=O)/C=C/c2ccc(Cl)cc2Cl)cc1CN1CCC(O)CC1
